Converted amounts (≈) assume the structure as drawn.
Tests used:
Assay type in all cases: functional
Escherichia coli [1] = test: Antibacterial activity against Escherichia coli TOP10 by Etest method
Escherichia coli [2] = test: Antibacterial activity against Escherichia coli 3963 by Etest method
Summary of the method: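 Strain 3963 is an E. coli poultry isolate of phylogenetic group D and multilocus sequence type 398. It was picked from 73 poultry isolates with ciprofloxacin MICs of ≥0.125 μg/ml. Resistance categories were assigned by published interpretive criteria.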

Escherichia coli [3] = test: Antibacterial activity against quinolone-resistant Escherichia coli TOP10-3963 transformant harboring qnrS1 gene by Etest method
Summary of the method: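 The transformant was made by extracting plasmid DNA from strain 3963 and transforming competent E. coli TOP10. Transformants were selected on LB agar containing 0.06 μg/ml ciprofloxacin and carried both qnrS1 and blaTEM-1.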

CC1(C)S[C@@H]2[C@H](NC(=O)[C@H](N)c3ccccc3)C(=O)N2[C@H]1C(=O)O [AMPICILLIN]
MIC (Escherichia coli [1]): 6 µg/mL (≈ 17.2 µM)
MIC (Escherichia coli [2]): ≥ 256 µg/mL
MIC (Escherichia coli [3]): ≥ 256 µg/mL

CO/N=C(\C(=O)N[C@@H]1C(=O)N2C(C(=O)O)=C(COC(C)=O)CS[C@H]12)c1csc(N)n1 [CEFOTAXIME]
MIC (Escherichia coli [1]): 0.064 µg/mL (≈ 0.141 µM)
MIC (Escherichia coli [2]): 0.047 µg/mL (≈ 0.103 µM)
MIC (Escherichia coli [3]): 0.064 µg/mL (≈ 0.141 µM)

CO/N=C(\C(=O)N[C@@H]1C(=O)N2C(C(=O)O)=C(CSc3nc(=O)c(O)nn3C)CS[C@H]12)c1csc(N)n1 [CEFTRIAXONE]
MIC (Escherichia coli [1]): 0.064 µg/mL (≈ 0.115 µM)
MIC (Escherichia coli [2]): 0.032 µg/mL (≈ 0.0577 µM)
MIC (Escherichia coli [3]): 0.094 µg/mL (≈ 0.169 µM)

O=C(O)c1cn(C2CC2)c2cc(N3CCNCC3)c(F)cc2c1=O [CIPROFLOXACIN]
MIC (Escherichia coli [2]): 0.38 µg/mL (≈ 1.15 µM)

CCN1CCN(c2cc3c(cc2F)c(=O)c(C(=O)O)cn3C2CC2)CC1 [ENROFLOXACIN]
MIC (Escherichia coli [1]): 0.08 µg/mL (≈ 0.223 µM)
MIC (Escherichia coli [2]): 2 µg/mL (≈ 5.56 µM)
MIC (Escherichia coli [3]): 0.5 µg/mL (≈ 1.39 µM)

C[C@H]1COc2c(N3CCN(C)CC3)c(F)cc3c(=O)c(C(=O)O)cn1c23.C[C@H]1COc2c(N3CCN(C)CC3)c(F)cc3c(=O)c(C(=O)O)cn1c23.O [LEVOFLOXACIN]
MIC (Escherichia coli [1]): 0.006 µg/mL
MIC (Escherichia coli [3]): 0.25 µg/mL

CCn1cc(C(=O)O)c(=O)c2ccc(C)nc21 [NALIDIXIC ACID]
MIC (Escherichia coli [1]): 2 µg/mL (≈ 8.61 µM)
MIC (Escherichia coli [2]): 16 µg/mL (≈ 68.9 µM)
MIC (Escherichia coli [3]): 6 µg/mL (≈ 25.8 µM)

— ChEMBL document CHEMBL1649536, “First report of plasmid-mediated quinolone resistance determinant qnrS1 in an Escherichia coli strain of animal origin in Italy” (2009)
